Assay outcomes deposited in PubChem by The Scripps Research Institute Molecular Screening Center.
FID counter = displaces DNA intercalator in HCV helicase counter-screen. 290,000 tested, 0.17% active. DNA fluorescent intercalator displacement, fluorescence. inhibition, % at 7.9 µM; in the data active means inhibition above about 37%;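 further: higher means more ethidium bromide displaced from hairpin DNA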
DDE Tn6 FP inh = disrupts Tn6 cyclic peptide binding to fibrin D-Dimer-E complex. Fibrin DD(E) TRITC-Tn6 fluorescence polarization displacement. inhibition, % at 8.3 µM. 370,000 tested, 0.21% active;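 active means inhibition above a per-campaign cutoff: mean of compounds within control limits plus 3 SD, cut at about 15% in these data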
DDE Tn7 FP inh = DD(E)-Tn7 binding inhibition, primary FP screen | P02675 | FP displacement of FITC-Tn7 peptide from fibrin DD(E); 0% = median of compound wells per plate | inhibition, % at 8.3 µM | 370,000 tested, 0.13% active | AID 720508;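 active means inhibition above the mean of compounds falling within the control limits plus 3 SD of them, cut at about 14% in these data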
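assay system = human clot-derived fibrin DD(E) complex | quantity = Fibrin-DD(E) at 2 µM final | timing = 10 min preincubation, 3 h with tracer, room temperature | signal = fluorescence polarization | measure = percent inhibition | benchmarks = high control wells with 10 µM unlabelled Aha-Tn7 peptide (full inhibition) | replicates = singlicate testing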
PLCb3 inh = inhibitors of human phospholipase C beta3 | 370,000 tested, 0.18% active | Purified PLC-beta3, fluorogenic substrate, fluorescence | inhibition, % at 12.2 µM | Q01970; in the data active means inhibition above about 11%
PLCg1 inh = blocks human PLC-gamma1 enzyme activity; P19174; purified PLC-gamma1, fluorogenic substrate, fluorescence; inhibition, % at 12.2 µM; 370,000 tested, 0.84% active; AID 720700
PLCg1 ctr = counter-screen for PLC-beta3 inhibitors: inhibitors of human PLC-gamma1; shares compounds with PLCg1 inh; purified PLC-gamma1, fluorogenic substrate, fluorescence; inhibition, % at 12.3 µM; 3,300 tested, 3.1% active; AID 743258
PLCb3 confirm = confirmation of human PLC-beta3 inhibitors. shares compounds with PLCg1 inh. 3,300 tested, 1% active. inhibition, % at 12.3 µM. purified PLC-beta3, fluorogenic substrate fluorescence. AID 743261; in the data active means inhibition above about 11%
Large screens that a line does not name were inactive (follow-up assays come after a bar, where shown). Compounds with a hit are over-represented: about 1.4% of the library has one in this group of screens. Unless noted, no stated cut-off is given here; in the data, active means inhibition above about 9.5%; inactive means the rest.

CCC(C)C1NC(=O)C(NC(=O)C(CC(C)C)N(C)C(=O)C2CCCN2C(=O)C(C)O)C(C)OC(=O)C(Cc2ccc(OC)cc2)N(C)C(=O)C2CCCN2C(=O)C(CC(C)C)NC(=O)[C@H](C)C(=O)[C@H](C(C)C)OC(=O)CC1O (some centres not stated)	PLCg1 inh 18.4 (no result: FID counter) | PLCg1 ctr inactive | PLCb3 confirm inactive
COc1ccc(CCNCc2ccsc2)cc1OC	none
C[N+]1(C)C2CC(OC(=O)C(CO)c3ccccc3)CC1C1OC12 (configuration not stated)	none (no result: FID counter)
O=C1CN=C(c2cccs2)c2c(sc3c2CCCC3)N1	none
CCC(=O)N1CCN(CCN=Cc2c(O)n(C)c(=O)n(C)c2=O)CC1	none
O=c1[nH]c(=S)n(Cc2ccc(F)cc2)c(O)c1C=NCc1cccnc1	PLCg1 inh 10.9 | PLCg1 ctr inactive | PLCb3 confirm inactive
O=c1[nH]c(=O)n(Cc2ccco2)c(O)c1C=NCc1ccc2c(c1)OCO2	PLCg1 inh 9.7 | PLCg1 ctr inactive | PLCb3 confirm inactive
NS(=O)(=O)c1nc[nH]c1[N+](=O)[O-]	PLCg1 inh 11.3 (no result: FID counter) | PLCg1 ctr inactive | PLCb3 confirm inactive
O=[N+]([O-])c1ccc(NCCO)c2ncccc12	none
CC12CC[C@H]3[C@@H](CCC4(O)C[C@H](O)CCC34/C=N/NC(=O)c3ccccc3O)C1(O)CCC2C1=CC(=O)OC1 (some centres not stated)	none
Cc1csc(NC(=O)C(Cl)c2ccccc2)n1 (configuration not stated) (tested in a mixture with another compound)	none (no result: FID counter)
CC(C)C(=O)N1CCN(CCN=Cc2c(O)n(C)c(=O)n(C)c2=O)CC1	PLCg1 inh 11.0 | PLCg1 ctr inactive | PLCb3 confirm inactive
Cc1cccc(CS(=O)(=O)Cc2ccc(C(=O)N3CCC4(CC3)OCCO4)o2)c1	PLCb3 inh 11.4, PLCg1 inh 13.8 | PLCg1 ctr inactive | PLCb3 confirm inactive
CN(C)CC#CCC(O)(c1ccccc1)C1CCCC1 (configuration not stated)	PLCb3 inh 12.8 | PLCg1 ctr inactive | PLCb3 confirm inactive
COC(=O)C12OCC34C(CC5C(C)=C(O)C(=O)CC5(C)C3C(O)C1O)OC(=O)C(OC(=O)/C=C(\C)C(C)C)C24 (configuration not stated)	PLCg1 inh 13.1 (no result: FID counter) | PLCg1 ctr inactive | PLCb3 confirm inactive
Cn1ccc(NC(=O)CCl)n1	none
CCN(CC)P(=O)(NC(=O)c1cccn1C)N(CC)CC	none
CC12CC[C@H]3[C@@H](CCC4(O)C[C@H](O)CCC34/C=N/NC(=O)c3ccccc3F)C1(O)CCC2C1=CC(=O)OC1 (some centres not stated)	PLCg1 inh 13.0 | PLCg1 ctr inactive | PLCb3 confirm inactive
O=C(CN1CCN(Cc2cccc(Cl)c2)C1=O)N1CCC2(CC1)OCCO2	none
O=C1CN=C(c2ccccc2)c2c(sc3c2CCCC3)N1	PLCg1 inh 11.4 | PLCg1 ctr inactive | PLCb3 confirm inactive
